Assay outcomes: PubChem, several laboratories
Myeloid diff 2 – induction of myeloid progenitor differentiation, primary screen, cell-based, flow cytometry, MLPCN library | 360,000 tested, 1% active | calls only at 10 µM | ER-HoxA9 myeloid progenitors, lysozyme-GFP differentiation;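 active = normalized GFP-positive differentiation at or above the plate's own cutoff, the solvent-only control mean plus 3 SD; inconclusive = no clear call, values can overlap the other calls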;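 also: cells exposed to compound for four days before flow analysis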
VLA-4 inh – inhibition in human VLA-4 binding assay, primary screen, VLA-4 allosteric modulator project, MLPCN library, flow cytometry, VLA-4 expressing cells. ligand binding flow cytometry. inhibition, % (about 7 µM as worked out from the volumes in the protocol). 330,000 tested, 0.2% active. AID 2557, 2010; in the data active = inhibition above about 50%
Platelet DG rel – inhibitors of platelet dense granule secretion, primary screen, cell-based, MLPCN, human platelets | inhibition, %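 (compounds screened at 7.5 µM in platelet-rich plasma)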 | human platelet-rich plasma, SFLLRN dense granule ATP release, luminescence | AID 1663, 2009 | 300,000 tested, 0.22% active;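 active = mean replicate score, as percent of positive control, at or above 50; inconclusive = mean below 50 but at least one replicate at or above 50; inactive = mean and every replicate below 50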
SENP1 inh – human SENP1 catalytic domain inhibitors, primary screen, biochemical, FRET, uHTS. recombinant SENP1 catalytic domain, CyPet-SUMO1-YPet FRET cleavage. inhibition, % at 10 µM. 360,000 tested, 0.21% active;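 active = inhibition at least 30% at 10 µM, raw YFP signal under a set limit, fluorescence ratio 0.5 to 1.5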;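 also: 0% = enzyme with DMSO and 100% = no enzyme wells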
Target sequence (Q9P0U3 419-644 limits assumed): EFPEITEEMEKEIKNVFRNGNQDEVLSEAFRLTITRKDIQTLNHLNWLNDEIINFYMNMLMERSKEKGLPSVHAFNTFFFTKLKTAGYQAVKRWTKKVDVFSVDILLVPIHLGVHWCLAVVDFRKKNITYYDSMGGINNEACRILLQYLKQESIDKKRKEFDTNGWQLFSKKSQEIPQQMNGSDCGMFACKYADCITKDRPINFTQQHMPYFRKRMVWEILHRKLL
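Controls: no-enzyme wells low, DMSO-plus-enzyme wells high control. Test system: human recombinant His6-tagged SENP1 catalytic domain enzyme. Reagent: SFCypet-SUMO1-SFYpet FRET protein substrate, 25 nM final. Doses: one dose per compound, 10 µM, 0.5% DMSO. Detection: FRET, CFP and YFP emission. Timing: 50 min reaction at room temperature.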
VLA-4 mod pick – retest of VLA-4 allosteric modulators, confirmation, cell-based, cherry-picked plates, U937, HUTS-21 LIBS antibody; 1,300 tested, 2% active; inhibition, % at 6.7 µM; AID 2813, 2010; shares compounds with VLA-4 inh; U937 cells, HUTS-21 LIBS mAb binding, flow cytometry; LDV ligand present at threefold Kd; in the data active = inhibition above about 40%;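 also: 0% = ligand without compound and 100% = no ligand background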
An asterisk follows results filed as active. Hits are enriched below; roughly 1.5% of the tested compounds scored in any of these assays.

What do the screens show for `Cc1ccccc1C(=O)N1CCC(C(=O)Nc2ccccn2)CC1`?
Myeloid diff 2: inactive; VLA-4 inh: 51.4*; Platelet DG rel: -5.4; SENP1 inh: 0.6; VLA-4 mod pick: -1.4

Results for O=[N+]([O-])c1ccccc1Oc1ncccc1[N+](=O)[O-] ?
Myeloid diff 2: inactive; VLA-4 inh: 71.9*; Platelet DG rel: 7.1; SENP1 inh: -0.2; VLA-4 mod pick: 9.7

What do the screens show for `CN(C(=O)COC(=O)c1ccc2c(c1)OCO2)C1CCCCC1`?
Myeloid diff 2: inactive; VLA-4 inh: 14.4; SENP1 inh: -0.7

Results for Cc1ccc(CNC(=O)CCCc2cn(C)c3ccccc23)cc1 ?
Myeloid diff 2: inactive; VLA-4 inh: 41.7; Platelet DG rel: 0.6; SENP1 inh: -0.4; VLA-4 mod pick: 4.5

How did Cn1c(=N)n(CC(O)c2cccc3ccccc23)c2ccccc21 (stereo not given) do in these assays?
Myeloid diff 2: inactive; VLA-4 inh: 51.2*; Platelet DG rel: -14.2; SENP1 inh: 0.9; VLA-4 mod pick: -7.7

What do the screens show for `COc1ccc(N2CCN(CC(O)COc3cc(C)ccc3C)CC2)cc1` (stereo not given)?
Myeloid diff 2: inactive; VLA-4 inh: 10.5; Platelet DG rel: -3.2; SENP1 inh: 2.3

What do the screens show for `CN(C(=O)COC(=O)CCc1nc2ccccc2c(=O)[nH]1)C1CCS(=O)(=O)C1` (stereo not given)?
Myeloid diff 2: inactive; VLA-4 inh: -3.7; Platelet DG rel: -0.6; SENP1 inh: -0.2

Results for Nc1ncnc2c1ncn2[C@@H]1O[C@H](CO)[C@@H](O)[C@@H]1O ?
Myeloid diff 2: inactive; VLA-4 inh: -22.8; Platelet DG rel: 1.9; SENP1 inh: -1.4; VLA-4 mod pick: 1.6

What do the screens show for `Cc1nn(CC(=O)Nc2ccc(C(=O)N(C)C)cc2)c(=O)c2ccccc12`?
Myeloid diff 2: inactive; VLA-4 inh: 51.4*; Platelet DG rel: 4.2; SENP1 inh: 0.8; VLA-4 mod pick: -1.4

How did CCn1c2ccccc2c2cc(NC(=O)CSc3nnc(-c4cccc(C)c4)o3)ccc21 do in these assays?
Myeloid diff 2: inactive; VLA-4 inh: -4.3; Platelet DG rel: -2.8; SENP1 inh: 2.9

Results for CN(C)S(=O)(=O)c1cccc(C(=O)NC2CCCc3ccccc32)c1 (stereo not given) ?
Myeloid diff 2: inactive; VLA-4 inh: 9.4; Platelet DG rel: -1.4; SENP1 inh: -1.0

What do the screens show for `CC1CN(CCOCCSc2ccc(Cl)cc2)CC(C)O1` (stereo not given)?
Myeloid diff 2: inactive; VLA-4 inh: 27.2; Platelet DG rel: 0.9; SENP1 inh: 0.6

What do the screens show for `CCN(CC)C(=O)CSc1nnc([C@H](CCSC)NC(=O)OC(C)(C)C)o1`?
Myeloid diff 2: inactive; VLA-4 inh: 11.2; SENP1 inh: -1.4

Results for Cc1ccc(C(=O)N2CC(C)CC(C)C2)cc1NC1=NC2CS(=O)(=O)CC2S1 (stereo not given) ?
Myeloid diff 2: inactive; VLA-4 inh: -7.4; Platelet DG rel: 4.0; SENP1 inh: 2.3; VLA-4 mod pick: 1.6

How did N#Cc1c(-c2ccc(F)cc2)c(-c2ccc(F)cc2)nn(CCO)c1=O do in these assays?
Myeloid diff 2: inactive; SENP1 inh: 0.2

How did c1ccc(-c2csc3ncnc(NCc4ccccn4)c23)cc1 do in these assays?
Myeloid diff 2: inactive; VLA-4 inh: 19.1; Platelet DG rel: 1.1; SENP1 inh: -1.6

Results for COc1ccc(N2C(=O)CC(N(Cc3ccc(S(N)(=O)=O)cc3)C(C)=O)C2=O)cc1 (stereo not given) ?
Myeloid diff 2: inactive; VLA-4 inh: 14.1; Platelet DG rel: 0.6; SENP1 inh: 2.7; VLA-4 mod pick: 1.3

How did CCCCn1c(N)c(N(CCC(C)C)C(=O)c2ccc3c(c2)OCO3)c(=O)[nH]c1=O do in these assays?
Myeloid diff 2: inactive; VLA-4 inh: -2.7; Platelet DG rel: -11.4; SENP1 inh: -7.6

What do the screens show for `CC(=O)NN1C(=O)/C(=C2/Sc3ccccc3N2C)SC1=S`?
Myeloid diff 2: inactive; VLA-4 inh: 41.7; Platelet DG rel: -7.6; SENP1 inh: -23.4; VLA-4 mod pick: 12.7

How did COc1cc(OC)cc(C(=O)NC(C(=O)N2CCc3ccccc3C2)C(C)C)c1 (stereo not given) do in these assays?
Myeloid diff 2: inactive; VLA-4 inh: 49.8*; Platelet DG rel: -1.5; SENP1 inh: 2.5; VLA-4 mod pick: 5.4

Results for CC(C)(Oc1ccc(Cl)cc1)C(=O)OCc1nc2ccsc2c(=O)[nH]1 ?
Myeloid diff 2: inactive; VLA-4 inh: 1.9; Platelet DG rel: -1.9; SENP1 inh: 1.0

How did CCOc1ccccc1CNC(=O)c1ccc2nc(N3CCOCC3)sc2c1 do in these assays?
Myeloid diff 2: inactive; VLA-4 inh: 2.1; Platelet DG rel: 0.7; SENP1 inh: -1.6; VLA-4 mod pick: 4.4

What do the screens show for `N#CC1=C(S)N=C(N)C(c2nc(-c3ccccc3)cs2)C12CCCC2` (stereo not given)?
Myeloid diff 2: inactive; VLA-4 inh: 91.3*; Platelet DG rel: 8.6; SENP1 inh: -7.3; VLA-4 mod pick: -1.6

What do the screens show for `COc1ccc2c(C)cc(SCC(=O)Nc3c(C)n(C)n(-c4ccccc4)c3=O)nc2c1`?
VLA-4 inh: 94.2*; Platelet DG rel: 10.6; SENP1 inh: -2.6; VLA-4 mod pick: 12.6

How did O=C(c1ccc(Br)cc1)c1cc([N+](=O)[O-])ccc1N1CCOCC1 do in these assays?
VLA-4 inh: 5.4; Platelet DG rel: 1.3; SENP1 inh: -0.2; VLA-4 mod pick: 17.0

Results for Cc1c(NC(=O)COc2ncnc3c(Cl)cc(Cl)cc23)c(=O)n(-c2ccccc2)n1C ?
Myeloid diff 2: inactive; VLA-4 inh: 5.0; Platelet DG rel: 0.9; SENP1 inh: 2.4; VLA-4 mod pick: 2.6

What do the screens show for `NS(=O)(=O)c1cc(C(=O)OCC(=O)Nc2ccc(Cl)cc2[N+](=O)[O-])ccc1Cl`?
Myeloid diff 2: inactive; VLA-4 inh: 52.2*; Platelet DG rel: 0.0; SENP1 inh: -0.5; VLA-4 mod pick: 7.2

How did CC1CN(CCOCCSc2ccccc2)CC(C)O1 (stereo not given) do in these assays?
Myeloid diff 2: inactive; VLA-4 inh: 45.5; Platelet DG rel: 1.5; SENP1 inh: 2.9; VLA-4 mod pick: 2.1

How did COCCNC(=O)/C(C#N)=C/c1cccc(/C=C(\C#N)C(=O)NCCOC)c1 do in these assays?
Myeloid diff 2: inactive; VLA-4 inh: 50.4*; Platelet DG rel: -6.1; SENP1 inh: 0.8; VLA-4 mod pick: 21.1

What do the screens show for `Cc1ccc(NS(=O)(=O)c2ccc(-c3cnc(C4CC4)o3)cc2)c(C)c1`?
Myeloid diff 2: inconclusive; VLA-4 inh: 55.2*; Platelet DG rel: 6.7; SENP1 inh: 1.2; VLA-4 mod pick: 47.4*

How did CCc1ccc(C(=O)NNC(=O)CCC2CCCCC2)cc1 do in these assays?
Myeloid diff 2: inactive; VLA-4 inh: 9.2; Platelet DG rel: 2.9; SENP1 inh: -0.1

How did COC(=O)CC1C(=O)NCCN1C(=S)Nc1ccc(F)cc1 (stereo not given) do in these assays?
Myeloid diff 2: inactive; VLA-4 inh: 4.2; Platelet DG rel: -0.4; SENP1 inh: 0.5
